High-throughput results as filed in PubChem.
Cl transport mod – KCC2 cotransporter modulators, thallium flux, primary screen, cell-based, HEK293 KCC2, FluoZin-2 fluorescence, MLSMR; Solute carrier family 12 member 5 (Homo sapiens), Q9H2X9; B-score of Tl+ flux slope (higher = more flux/activation; lower = inhibition) at 10 µM; KCC2 cells, thallium flux FluoZin-2 fluorescence; 190,000 tested, 2.2% active;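 active = thallium flux slope and its plate-corrected score both differing from the plate sample mean at a set confidence after two filtering rounds, in either direction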;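 note: slope of fluorescence scaled to starting intensity during 10 to 20 s after thallium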
hERG rescue – hERG rescue from dofetilide block, primary screen, cell-based, CHO-hERG, FluxOR thallium flux, dofetilide IC70; Voltage-gated inwardly rectifying potassium channel KCNH2 (Homo sapiens), Q12809; dofetilide IC70 present; activation (rescue from dofetilide block), less the hit threshold, % at 10 µM; 310,000 tested, 0.51% active; AID 1511, 2009;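 active = activation above the mean of controls blocked by dofetilide plus 5 SD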;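 note: thallium influx through hERG after potassium depolarization seen as dye fluorescence rise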
KCNK9 block – KCNK9 potassium channel inhibitors, primary screen, HEK293 cells, thallium flux; Potassium channel subfamily K member 9 (Homo sapiens), Q9NPC2; FluxOR thallium flux fluorescence; stronger effect = lower value; B-score at 10 µM; 310,000 tested, 1.2% active;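 active = ratio B-score over 3 SD below the library mean, with starting fluorescence within 5 SD of its mean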;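 note: negative B-score means less thallium flux so channel inhibition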
Target sequence (Q9NPC2 whole entry, looked up): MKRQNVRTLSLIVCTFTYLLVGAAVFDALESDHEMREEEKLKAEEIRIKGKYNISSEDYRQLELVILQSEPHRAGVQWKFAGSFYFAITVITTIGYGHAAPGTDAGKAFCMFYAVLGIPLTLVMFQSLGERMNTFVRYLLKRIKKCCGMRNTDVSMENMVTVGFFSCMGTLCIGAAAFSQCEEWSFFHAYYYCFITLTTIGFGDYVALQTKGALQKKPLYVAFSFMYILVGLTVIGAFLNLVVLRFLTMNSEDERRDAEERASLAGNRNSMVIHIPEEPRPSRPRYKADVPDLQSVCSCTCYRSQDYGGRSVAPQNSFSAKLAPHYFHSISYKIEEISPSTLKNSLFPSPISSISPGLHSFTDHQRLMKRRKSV
KCNK3 block – human KCNK3 channel inhibitors, primary screen, CHO cells, FluxOR thallium flux, B-score | Potassium channel subfamily K member 3 (Homo sapiens), O14649 | FluxOR fluorescence; stronger effect = lower value | B-score at 10 µM | 340,000 tested, 0.84% active | AID 602410, 2012;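 active = B-score under library mean minus 4 SD, starting fluorescence ratio at most library mean plus 5 SD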;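 note: more negative B-score means stronger inhibition of thallium flux through KCNK3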
Target sequence (O14649 whole entry, looked up): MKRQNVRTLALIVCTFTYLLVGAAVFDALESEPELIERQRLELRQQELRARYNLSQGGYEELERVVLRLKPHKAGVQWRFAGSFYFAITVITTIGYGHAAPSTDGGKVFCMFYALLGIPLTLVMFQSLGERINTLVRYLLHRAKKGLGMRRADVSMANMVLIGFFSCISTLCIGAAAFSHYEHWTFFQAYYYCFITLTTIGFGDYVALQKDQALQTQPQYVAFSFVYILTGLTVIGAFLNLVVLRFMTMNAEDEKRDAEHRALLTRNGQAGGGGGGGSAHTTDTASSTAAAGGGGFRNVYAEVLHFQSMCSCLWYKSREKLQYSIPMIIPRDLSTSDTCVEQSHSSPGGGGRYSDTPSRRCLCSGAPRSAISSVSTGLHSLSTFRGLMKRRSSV
KCNQ1 pot – potentiators or activators of KCNQ1 channel, primary screen, cell-based, thallium flux, high-throughput; Potassium voltage-gated channel subfamily KQT member 1 (Homo sapiens), P51787; CHO-K1 KCNQ1, thallium flux FluxOR fluorescence; stronger effect = higher value; B-score at 10 µM; 310,000 tested, 0.35% active; AID 2648, 2010;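 active = fluorescence ratio B-score, a plate-corrected score, at least three library SD, with initial intensity B-score within 5 SD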
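Assay system: stable KCNQ1 CHO-K1 line; medium: assay buffer, equal DMSO in all wells; timing: 90 min dye loading and 20 min compound exposure, both at room temperature; technique: kinetic FluxOR thallium fluorescence, 10-s 1-Hz baseline, 110-s post-stimulus read; read-out basis: B score of baseline-normalized fluorescence ratio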
KCNQ1 inh – inhibitors of human KCNQ1 channel, primary screen, cell-based, thallium flux, high-throughput | Potassium voltage-gated channel subfamily KQT member 1 (Homo sapiens), P51787 | CHO-K1 KCNQ1, FluxOR thallium flux fluorescence; stronger effect = higher value | B-score at 10 µM | 310,000 tested, 1.3% active | AID 2642, 2010;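 active = compounds whose thallium flux B-score, printed positive for inhibition, exceeds three library SD while starting fluorescence stays within three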;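 note: channel opened by potassium depolarization with thallium stimulus after 20 min compound exposure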
KCNK9 block conf – KCNK9 potassium channel inhibitors, confirmation, HEK293 cells, thallium flux, duplicate | FluxOR thallium flux fluorescence | 4,900 tested, 43% active | inhibition, % at 10 µM | shares compounds with KCNK9 block;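 active = thallium signal inhibited by more than 5 SD of the compound-free buffer control wells, on both duplicate plates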
Kir2-1 spec – mouse Kir2.1 channel inhibition, confirmation, selectivity assay for KCNK9 modulator project, cell-based, HEK293, thallium flux; shares compounds with KCNK9 block; Kir2.1 cells, FluxOR thallium flux fluorescence; inhibition, % at 10 µM; 4,900 tested, 4% active; AID 492993, 2010;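 active = thallium signal drop more than 5 SD beyond the mean of the no-compound control wells, seen in both duplicate plates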;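 note: signal is fluorescence rise after thallium addition divided by baseline fluorescence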
KCNK9 uninduced – thallium flux in non-induced HEK293 cells, confirmation, counter-screen for KCNK9 inhibitor project, cell-based, second counter screen, non-induced KCNK9-HEK293. shares compounds with KCNK9 block. FluxOR thallium flux. inhibition, % at 10 µM. 4,900 tested, 40% active. AID 492997, 2010;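 active = thallium signal drop beyond 5 SD of the untreated control mean, on both duplicate plates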
Each line names hits and unclear results; the compound was inactive in the other large screens (follow-up assays come after a bar, where shown). In the library only some 4.1% were active in any assay of this set; here they are far more common.

CCn1c2ccccc2c2cc(NC(=O)c3cccc(OC)c3)ccc21	KCNK9 block -12 (no result: Cl transport mod) | KCNK9 block conf 43% | Kir2-1 spec inactive | KCNK9 uninduced 36%
CCOC(=O)/C(=N\Nc1ccccc1Cl)N1CCN(c2ccccc2OC)CC1	KCNK9 block -10 | KCNK9 block conf 32% | Kir2-1 spec inactive | KCNK9 uninduced 29%
COc1cc(C=O)ccc1OS(=O)(=O)c1ccc(NC(C)=O)cc1	none
CCOC(=O)C(C#N)=CN1CCNc2ccccc21	none (no result: Cl transport mod, hERG rescue, KCNK9 block, KCNQ1 pot, KCNQ1 inh)
O=C(NCCNC(=O)c1cc(Cl)ccc1Cl)c1ccco1	none (no result: Cl transport mod)
COc1ccc(OC)c(S(=O)(=O)N2CCC(C(=O)Nc3cc(C)ccc3C)CC2)c1	KCNK9 block -10.3 | KCNK9 block conf inactive | Kir2-1 spec inactive | KCNK9 uninduced inactive
Cc1cccc(CC(C)NC(=O)c2cc(COc3ccc(C)c(C)c3)on2)n1 (stereo not drawn)	none (no result: Cl transport mod)
CC(OC(=O)c1cc(S(=O)(=O)N2CCOCC2)ccc1Br)C(=O)N1CCOCC1 (stereo not drawn)	none (no result: Cl transport mod, hERG rescue, KCNK9 block, KCNQ1 pot, KCNQ1 inh)
C[C@@H](CSc1ccccc1)CN1CC[C@H](C(C)(C)C)CCC1=O	none (no result: Cl transport mod) | KCNK9 block conf inactive | Kir2-1 spec inactive | KCNK9 uninduced inactive
COc1ccc(NC(=O)CCCN2C(=O)C3CC=CCC3C2=O)cc1 (stereo not drawn)	none (no result: Cl transport mod)
Cc1ccc(C)c(N2CCN(C(=O)c3ccc(CS(=O)Cc4cccc(Cl)c4)o3)CC2)c1 (stereo not drawn)	none (no result: Cl transport mod) | KCNK9 block conf inactive | Kir2-1 spec inactive | KCNK9 uninduced inactive
CN(CC(=O)Nc1ccccc1Oc1ccccc1)Cc1ccccc1F	KCNK9 block -13 | KCNK9 block conf 78% | Kir2-1 spec 47% | KCNK9 uninduced 42%
CC(=O)OCC(=O)C1(O)CCC2C3CC(F)C4=CC(=O)CCC4(C)C3C(O)CC21C (stereo not drawn)	none (no result: Cl transport mod, hERG rescue, KCNK9 block, KCNQ1 pot, KCNQ1 inh)
O=C1N=C(N2CCN(c3ccccc3)CC2)S/C1=C\c1cn[nH]c1-c1ccccc1	none
O=C(NC(=S)Nc1cccc2c(O)cccc12)c1ccco1	none (no result: Cl transport mod)
COc1ccc(Cc2nnc(NC(=O)c3ccccc3F)s2)cc1	none (no result: Cl transport mod)
CCCn1c(N)c(C(=O)CSc2nnc3ccccn23)c(=O)n(C)c1=O	none (no result: Cl transport mod, hERG rescue, KCNK9 block, KCNQ1 pot, KCNQ1 inh)
CCOc1cc(C(=O)N2CCN(C/C=C/c3ccccc3)CC2)cc(OCC)c1OCC	none | KCNK9 block conf inactive | Kir2-1 spec inactive | KCNK9 uninduced inactive
COc1cccc(-c2cc(C(F)(F)F)n3nc(C(=O)N4CCCCC4c4cccnc4)cc3n2)c1 (stereo not drawn)	KCNK9 block -8.1 | KCNK9 block conf 42% | Kir2-1 spec inactive | KCNK9 uninduced inactive
c1ccc(-[n+]2nc(Nc3cccc4ccccc34)sc2-c2c3ccccc3cc3ccccc23)cc1	none (no result: Cl transport mod, hERG rescue, KCNK9 block, KCNQ1 pot, KCNQ1 inh)
Cc1ccc(C(C)C)c(OCc2nn(CC(=O)c3ccc(OC(F)F)cc3)c3[n+]2CCCCC3)c1	KCNK9 block -8.38, KCNQ1 inh 9 | KCNK9 block conf 51.0% | Kir2-1 spec inactive | KCNK9 uninduced inactive
C=CCc1ccc(OCCOc2cccc3ccc(C)nc23)c(OC)c1	none | KCNK9 block conf inactive | Kir2-1 spec inactive | KCNK9 uninduced inactive
COCCOc1cc(NC(=O)c2sccc2Oc2ccc([N+](=O)[O-])cc2F)c(Cl)cc1Cl	KCNQ1 inh 9 (no result: Cl transport mod) | KCNK9 block conf inactive | Kir2-1 spec inactive | KCNK9 uninduced inactive
CNS(=O)(=O)c1cccc(C(=O)OCc2cc(Cl)cc3c2OCOC3)c1	KCNK9 block -12.6 (no result: Cl transport mod) | KCNK9 block conf 48.5% | Kir2-1 spec inactive | KCNK9 uninduced inactive
CCCCn1c(=O)n(CC(O)c2ccccc2)c(=O)c2c1ncn2C1CCCC1 (stereo not drawn)	none (no result: Cl transport mod)
CCOC(=O)c1c(-c2cccs2)csc1NC(=O)COC(=O)c1c(C)noc1C	KCNK3 block -8.9 (no result: Cl transport mod) | KCNK9 block conf inactive | Kir2-1 spec inactive | KCNK9 uninduced inactive
CN(C)c1ccc(NC2=C(Cl)C(=O)c3ccccc3C2=O)cc1	none
CCN(CC)S(=O)(=O)c1ccc(N2CCOCC2)c(NC(=O)c2ccc3ccccc3c2)c1	KCNK9 block -9.9 | KCNK9 block conf inactive | Kir2-1 spec inactive | KCNK9 uninduced 28%
O=C(NCc1cccs1)c1ccc(CS(=O)(=O)c2ccc(Cl)cc2)o1	none (no result: Cl transport mod)
COc1cccc(C(=O)Nc2ccc(-n3nncc3C(C)(C)C)cc2)c1	none
COc1ccc(COC(=O)CCc2cc(OC)c(OC)c(OC)c2)cc1F	none (no result: Cl transport mod, hERG rescue, KCNK9 block, KCNQ1 pot, KCNQ1 inh)
COc1ccc2c(c1)CCc1cn3nc(C)cc3nc1-2	none | KCNK9 block conf inactive | Kir2-1 spec inactive | KCNK9 uninduced inactive
Cc1ccc(S(=O)(=O)N(C)C)cc1NC(=O)c1ccccc1SCC(=O)N1CCCC1	none (no result: Cl transport mod, hERG rescue, KCNK9 block, KCNQ1 pot, KCNQ1 inh)
COc1ccc(S(=O)(=O)N2CCCC(C(=O)NCCN3CCOCC3)C2)cc1C (stereo not drawn)	none (no result: Cl transport mod)
Cc1ccc2c(c1)N(CCC(=O)NC1CCCCC1)C(=O)CO2	none (no result: Cl transport mod) | KCNK9 block conf inactive | Kir2-1 spec inactive | KCNK9 uninduced inactive
Cc1ccc(C)c(C(=O)COC(=O)c2ccc(Br)o2)c1	KCNK9 block -8.7 (no result: Cl transport mod) | KCNK9 block conf 36% | Kir2-1 spec inactive | KCNK9 uninduced inactive
CC1(C)C(=O)NCCN1C(=O)CC1C(=O)NCCN1Cc1cccc(C(F)(F)F)c1 (stereo not drawn)	none (no result: Cl transport mod)
CCOC(=O)C1CCCN(CC(O)COCc2ccc3c(c2)OCO3)C1 (stereo not drawn)	none
